UPR CHOP act = apoptotic UPR (CHOP) activation. CHO-CHOP luciferase reporter, luminescence; percent of tunicamycin response over DMSO baseline. activation, % at 10 µM. 0.34% of 330,000 active. AID 449763;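 active = at 10 µM dose, activation of 40% or more, normalized to positive control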;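 note: 100% = tunicamycin at 10 µg/mL and 0% = DMSO alone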
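measured by = luciferase luminescence | assay system = CHO-CHOP cells, stable luciferase reporter of PERK-eIF2a-CHOP signalling | amount = 500 reporter cells seeded per well | timing = 6 h compound exposure at 37 °C after overnight seeding | controls = positive tunicamycin 10 µg/mL, negative DMSO alone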
CHOP inhibitor = CHOP inhibition in unfolded protein response; 3.8% of 220,000 active; AID 2732; inhibition, % at 10 µM; CHO-K1 CHOP-promoter luciferase, tunicamycin-induced, 15-18 h;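 active = compounds that reduced the stress-induced luciferase reporter signal by more than about 70% of percent inhibition, limit read from the data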;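 note: 0% = tunicamycin plus vehicle and 100% = wells without tunicamycin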
XBP1 UPR activ = activators of adaptive arm of unfolded protein response (XBP1). CHO-XBP1 luciferase reporter, IRE1-XBP1 UPR activation, luminescence; percent of tunicamycin response, DMSO as zero. activation, % at 20 µM. 0.33% of 330,000 active;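 active = versus positive control, 20 µM dose yields 30% or more activation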;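 note: 100% = tunicamycin at 10 µg/mL and 0% = DMSO only wells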
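Material: CHO-XBP1 cells stably carrying IRE1-XBP1-driven luciferase reporter / Amount: 1000 cells per well / Compound: 20 µM, 1% DMSO / Times: 6 h treatment, 37 °C / Detection: luciferase luminescence / Measure: % activation of reporter signal versus tunicamycin and DMSO controls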
pCIP destab = lowers stability of the mouse p/CIP coactivator protein; F442A p/CIP-EGFP cells, EGFP fluorescence, 16 h; decrease of EGFP signal, % at 10 µM; 0.01% of 290,000 active;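 active = EGFP signal decrease of at least 30% at 10 µM or well 3 SD below plate mean, unless failing retest; inactive = the rest, including hits failing retest or dose response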
Dynein cargo inh = dynein cargo transport inhibition. z-score, hits read low. 3617.4 mouse cells, GR-EGFP nuclear translocation imaging; test concentration mostly 20 µM; stimulated with dexamethasone, 1 µM; hits give low values. 0.47% of 220,000 active. AID 1381;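 active = plate z-score of nuclear minus cytoplasmic receptor signal below a set negative limit, without overly bright fluorescence or cell loss, cut at about -3.5 in these data, passing the limit was not always enough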;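 note: z-score of nuclear minus cytoplasmic ring GR-EGFP intensity difference per well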
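Medium: Induction medium lacking tetracycline, stripped serum | Probe or stimulus: 1.0 µM final dexamethasone stimulus | Schedule: 48 h induction, then 1 h compound, then 30 min agonist, 37 °C | Signal: Automated 10x imaging of fixed Hoechst-stained cells | Evaluation: Per-cell GR-EGFP intensity, nucleus versus surrounding cytoplasmic ring, well-averaged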
Beta2AR agonist = human beta-2 adrenergic receptor agonism by FAP; Am2.2-beta2AR cells, FAP receptor internalization, flow cytometry; P07550; response, % (no concentration beside the values); 0.43% of 340,000 active; AID 504454;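 active = response above a set limit, near 3 SD of response in nonfluorescent compounds, cut at about 42% in these data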
Target sequence (P07550 whole entry, looked up): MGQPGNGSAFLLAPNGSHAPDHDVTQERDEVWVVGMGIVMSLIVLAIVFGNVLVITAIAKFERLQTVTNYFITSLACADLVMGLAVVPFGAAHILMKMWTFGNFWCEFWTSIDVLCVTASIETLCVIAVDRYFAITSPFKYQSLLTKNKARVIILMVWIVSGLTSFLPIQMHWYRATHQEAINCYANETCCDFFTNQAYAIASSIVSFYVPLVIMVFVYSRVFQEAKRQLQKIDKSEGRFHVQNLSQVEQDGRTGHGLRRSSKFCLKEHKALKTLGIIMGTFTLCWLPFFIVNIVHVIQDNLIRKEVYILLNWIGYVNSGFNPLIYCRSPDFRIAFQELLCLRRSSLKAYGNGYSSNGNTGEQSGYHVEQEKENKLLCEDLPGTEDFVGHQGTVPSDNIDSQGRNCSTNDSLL
An asterisk follows results filed as active; x = not tested or not shown. The sample as a whole holds a higher share of hits than the screen did.

SMILES	UPR CHOP act	CHOP inhibitor	XBP1 UPR activ	pCIP destab	Dynein cargo inh	Beta2AR agonist
O=C(NC(=S)N1CCOCC1)c1cc2ccccc2o1	-1.1	-6.7	1.1	3.0	-0.161	1.4
CCOc1ncccc1C(=O)OCC(=O)c1c(N)n(C)c(=O)n(C)c1=O	-0.9	85.8*	-0.4	-14.2	-0.608	7.4
N#Cc1ccccc1S(=O)(=O)N1CCN(C(=O)CN2C(=O)NC3(CCCC3)C2=O)CC1	-0.2	x	-1.8	x	x	-4.3
CCN(CC)P(=O)(Nc1ccccc1Br)c1ccc(N(C)C)cc1NC(=O)c1ccco1 (stereo unspecified)	2.6	5.4	-0.6	-8.7	0.485	-0.1
COc1ccc(N(C(=O)c2snc(C(N)=O)c2N)C(C(=O)NC2CCCC2)c2cccs2)cc1OC (stereo unspecified)	0.8	x	1.8	9.2	x	-0.1
CC(=O)Nc1nc(C)c(-c2csc(Nc3cccc([N+](=O)[O-])c3)n2)s1	4.1	94.8*	2.7	10.6	-1.41	17.8
CC1=CCP(=O)(c2ccccc2)C1 (stereo unspecified)	-3.9	72.3*	4.3	5.4	-0.391	5.8
Cc1ccc(Cl)cc1N1CCN(C(=O)Cc2csc(Nc3nc(=S)[nH]c4ccccc34)n2)CC1	5.9	83.5*	13.7	0.8	-0.798	0.7
Cc1[nH]n(-c2ccccc2)c(=S)c1C=Nc1cccc([N+](=O)[O-])c1	0.5	79.9*	-1.1	-4.8	0.0642	-7.3
CCCC(=O)NC(c1cccs1)c1cc(Cl)c2cccnc2c1O (stereo unspecified)	-1.0	74.8*	-1.0	-5.8	-0.153	10.3
O=C(Nc1cccc(C(F)(F)F)c1)c1cc2ncc(Br)cn2n1	-0.8	78.8*	-2.5	-8.6	-0.298	-8.0
CCOC(=O)n1c(=O)n(Cc2ccccc2Cl)c2ccccc21	0.0	18.7	2.5	-18.3	0.194	-3.5
CCOC(=O)c1ccc([N+](=O)[O-])c(CS(=O)(=O)c2ccc(Cl)cc2)c1	0.8	x	-4.0	-13.5	x	10.3
O=C(COC(=O)c1ccccc1Nc1ccccc1)Nc1ccccc1	-0.7	78.0*	-0.1	-8.8	-0.324	-1.5
Cc1ccc(C)c2c1c1ccccc1n2C	-1.6	8.6	-3.5	-4.7	0.00727	1.0
CCCCOC(=O)NC(NCC(O)c1ccccc1)(C(F)(F)F)C(F)(F)F (stereo unspecified)	-2.0	80.6*	-1.1	-7.4	2.43	-5.1
COCCCNC(=O)c1ccc(Cn2c(=O)c3ccccc3n(Cc3cc(C)ccc3C)c2=O)cc1	2.5	2.6	-0.4	-2.1	1.03	-0.8
O=C(COC(=O)c1ccccc1O)Nc1ccc(OC(F)F)cc1	2.3	72.4*	2.6	0.9	0.218	5.7
Cc1ccc(/C=C/C(=O)NC2=NCCS2)cc1	-0.7	18.2	-2.1	-5.7	0.936	-11.0
O=C(CCC(=O)NC12CC3CC(CC(C3)C1)C2)NC1CCCCC1	-0.3	x	-5.2	9.5	x	-2.6
O=C(Nc1ccc(N2CCCC2)cc1)c1ccc(Br)o1	-1.3	4.8	0.4	-12.8	0.361	-3.4
CSC(=Nc1ccccc1)C(C#N)c1nc2ccccc2[nH]1 (stereo unspecified)	2.8	82.0*	8.5	-5.8	-0.0334	-5.3
CCNC(=O)Nn1c(-c2ccccc2)nc2ccccc2c1=O	-4.6	1.1	-0.5	2.8	-0.296	-3.6
CCCCNC(=O)C1C2C=CC3(CN(Cc4ccccc4Cl)C(=O)C13)O2 (stereo unspecified)	0.5	6.5	-0.7	2.0	-0.329	-6.8
Cc1c(C(=O)NCCSCc2ccc(Cl)cc2Cl)cccc1[N+](=O)[O-]	-1.2	72.1*	-2.1	-12.2	1.05	0.3
SMILES	UPR CHOP act	CHOP inhibitor	XBP1 UPR activ	pCIP destab	Dynein cargo inh	Beta2AR agonist
CCOC(=O)c1c(NC(=O)CSc2n[nH]c(CNc3ccccc3)n2)sc(C)c1C	0.2	91.3*	-4.1	6.3	0.118	0.6
CCOc1ccc(S(=O)(=O)N(CC(=O)N/N=C/c2cccs2)c2ccc(C)cc2)cc1	-0.2	75.8*	-2.6	-4.9	-0.399	-16.6
Cc1ccc(C(=O)Nc2ccc(S(=O)(=O)NCc3ccco3)cc2)cc1	2.7	49.8	-0.5	-19.4	-0.198	10.1
CC(C)OC(=O)CSc1ncnc2c1cnn2Cc1ccccc1	-0.4	74.9*	-1.7	-3.2	0.427	3.0
O=C1C(NS(=O)(=O)c2cccs2)=C(N2CCN(c3cccc(Cl)c3)CC2)C(=O)c2ccccc21	0.9	72.7*	2.8	-5.7	-1.84	-1.9
CCN(CC)S(=O)(=O)c1ccc(OC)c(NC(=O)Cc2cccs2)c1	0.2	-13.8	-1.7	-4.1	-0.221	-1.4
COc1ccccc1NC(=O)c1ccc2[nH]c(C)c(C)c2c1	5.8	x	4.9	-16.7	x	18.4
COC(=O)Oc1ccc(/C=N/NC(=O)CSCc2ccc(Cl)cc2)cc1OC	-1.3	78.3*	-1.1	-2.1	0.583	7.9
O=c1[nH]c(SCc2ccccc2Cl)nc2c1cnn2-c1ccccc1	0.2	95.8*	6.8	-8.4	0.281	-1.5
COc1ccc(S(=O)(=O)N(C)C[C@H]2Oc3c(NC(=O)Nc4c(C)noc4C)cccc3C(=O)N([C@@H](C)CO)C[C@H]2C)cc1	2.0	x	-3.8	x	x	1.8
COc1cc(-c2nc(-c3ccc4c(c3)-c3ccccc3S4(=O)=O)c(-c3ccccc3)[nH]2)cc(OC)c1O	20.6	91.6*	12.6	-12.0	-0.708	20.4
COc1cc(C2C3=C(COC3=O)OC(C)(C)Oc3cc4c(cc32)OCO4)cc(OC)c1OC (stereo unspecified)	x	x	x	x	x	11.5
Cc1ccc(-c2onc3ccc(C4(C)OCCO4)cc23)cc1	1.9	85.7*	2.7	1.6	-1.53	3.6
CCCc1cc(=O)[nH]c(SCC(=O)c2cc(C)n(CC(F)(F)F)c2C)n1	-1.3	17.6	-0.1	-6.3	0.0832	-2.7
N#CCC(=O)N/N=C/c1cc([N+](=O)[O-])ccc1N1CCCC1	0.3	-1.8	0.6	2.6	1.83	6.1
CC1CCN(C(=O)C2CCN(C(=O)c3cc4sccc4n3Cc3ccc(F)cc3)CC2)CC1	-0.7	71.0*	-3.4	-8.0	1.3	13.7
CN(CCOCCOc1ccc(Cl)cc1Br)Cc1ccccc1	0.6	-26.7	1.3	37.8*	-0.999	-3.8
CCOC(=O)c1ccc(NC(=O)c2nc[nH]c2C(=O)N2CCN(c3ccccc3)CC2)cc1	1.2	73.0*	-3.8	-18.8	1.46	0.8
CC(NC(=O)c1ccc(N(C)C)cc1)C1CC2CCC1C2 (stereo unspecified)	x	78.8*	x	-7.0	-0.945	-0.6
COc1ccc(CC(=O)Nc2cc(C)ccn2)cc1	0.5	5.4	-0.7	2.2	-0.904	-0.8
Cc1c(Cl)c([N+](=O)[O-])nn1CCCC(=O)N1CCN(c2ccccc2)CC1	0.3	42.5	-2.7	0.8	-0.432	3.1
COCCCNC(=O)C[C@H]1C[C@H](C(=O)N2CCCCC2)[C@@]2(CCc3ccccc3)c3[nH]c4cc(-c5ccco5)ccc4c3CCN2C1=O	2.3	x	9.0	x	x	12.9
Cn1c(=O)c2c(ncn2CC(=O)Nc2nc(-c3ccccc3Cl)cs2)n(C)c1=O	-1.4	18.7	-0.5	-15.2	-1.2	2.4
